From PubChem
GRIN3A LBD mod = binders of NR3A ligand-binding domain, primary screen, biophysical, differential scanning fluorimetry, uHTS. Glutamate receptor ionotropic, NMDA 3A (GRIN3A) ligand-binding domain. Tm shift relative to glycine control, % at 25 µM. AID 1259313, 2017. hit rate 2.5% among 340,000. NR3A LBD differential scanning fluorimetry, Tm shift; 0% = protein alone, 100% = glycine-bound protein;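 active = melting temperature shift of at least 10% of the positive control shift, at one fixed dose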
CHOP inh = inhibitors of CHOP promoter induction, primary screen, cell-based, unfolded protein response, luciferase reporter. inhibition, % at 10 µM. hit rate 3.8% among 220,000. CHO-K1 CHOP-promoter luciferase, tunicamycin-induced, 15-18 h. AID 2732, 2010;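 active = compounds that reduced the stress-induced luciferase reporter signal by more than about 70% of percent inhibition, limit read from the data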;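 also: 0% = tunicamycin plus vehicle and 100% = wells without tunicamycin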
MPTP block = mitochondrial permeability transition pore inhibitors, primary screen, biochemical, isolated mouse mitochondria, absorbance | Ca2+ swelling absorbance, 30 min | inhibition, % at 10 µM | hit rate 1.4% among 360,000 | AID 602449, 2012;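 active = inhibition of 50% or more, scaled per plate between neutral and stimulator controls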;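 also: 0% = DMSO wells given calcium and 100% = 1 mM EGTA wells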
aDG glyco up = activators of alpha-DG glycosylation, primary screen, uHTS, Pro5-aDG cells, AlphaScreen; alpha-DG glycosylation AlphaScreen (IIH6); 0% Pro5, 100% B10-LARGE cell signal; activation, % at 10 µM; hit rate 0.22% among 360,000; AID 624168, 2012;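 active = activation of at least 8% versus controls, or a plate z-score of at least 8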;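 also: Pro5 are CHO cells carrying HIG-tagged alpha-DG that lacks glycosylation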
CHOP UPR activ = activators of apoptotic CHOP UPR arm, primary screen, cell-based, CHO-CHOP luciferase reporter, luminescence, uHTS | AID 449763, 2010 | hit rate 0.34% among 330,000 | activation, % at 10 µM | UPR activation; percent of tunicamycin response over DMSO baseline;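 active = at 10 µM dose, activation of 40% or more, normalized to positive control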;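 also: 100% = tunicamycin at 10 µg/mL and 0% = DMSO alone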
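Evaluation: % reporter activation, DMSO baseline versus tunicamycin full activation; System: CHO-CHOP luciferase reporter cell line; Input: 500 cells/well; Incubation: 6 h compound treatment, 37 °C; Measured by: Steady-Glo luciferase luminescence; Dosing: one dose, 10 µM in 0.5% DMSO; Buffer or medium: F12 medium, 10% FBS; Benchmarks: positive tunicamycin 10 µg/mL, negative DMSO alone.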
UPR XBP1 act = activators of adaptive XBP1 UPR arm, primary screen, cell-based, CHO-XBP1 luciferase reporter, luminescence, uHTS; IRE1-XBP1 UPR activation; percent of tunicamycin response, DMSO as zero; activation, % at 20 µM; hit rate 0.33% among 330,000; AID 463104, 2010;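 active = versus positive control, 20 µM dose yields 30% or more activation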;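 also: 100% = tunicamycin at 10 µg/mL and 0% = DMSO only wells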
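Material: CHO cell line with stable XBP1 luciferase reporter; buffer or medium: F12 medium containing 10% fetal bovine serum; compound: single point, 20 µM final compound, 1% DMSO; incubation: 6 h treatment, 37 °C; measured by: glow luminescence from Steady-Glo reagent; evaluation: activation, % of tunicamycin; control set: tunicamycin high, DMSO low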
MPTP counter = fluorescence retest of MPTP screen hits in isolated mitochondria, single concentration; shares compounds with MPTP block; membrane potential, Rhodamine 123 fluorescence; inhibition, % at 10 µM; hit rate 78% among 5,000; in the data active = inhibition above about 22%;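 also: 0% = DMSO vehicle and 100% = positive control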
MPTP swell DR = mitochondrial permeability transition pore inhibitors, dose response, biochemical, absorbance, uHTS hits; isolated mitochondria swelling; IC50, µM; shares compounds with MPTP block; hit rate 58% among 780; AID 651561, 2012; in the data active = IC50 below about 20 µM
MPTP cs DR = fluorescent counter-screen in isolated mitochondria, dose response, counter-screen for MPTP inhibitor project, biochemical, fluorescence, uHTS hits; shares compounds with MPTP block; isolated mitochondria counterscreen, fluorescence read-out; IC50, µM; hit rate 49% among 780; AID 651564, 2012; in the data active = IC50 below about 80 µM
Active calls of the source: *. Hits are enriched below; roughly 5.6% of the tested compounds scored in any of these assays.

Screening COC(=O)c1cc(S(=O)(=O)N(Cc2ccccc2)C(C)(C)C)c[nH]1 returned GRIN3A LBD mod 0.4, MPTP block 0.1, aDG glyco up 1.2, CHOP UPR activ -0.8 and UPR XBP1 act -2.5.
Screening Cc1nn(C)c(C)c1/C=C/C(=O)O returned GRIN3A LBD mod 0.5, CHOP inh 25.6, MPTP block -2.3, aDG glyco up -0.1, CHOP UPR activ -1.6 and UPR XBP1 act -2.7.
Screening N#CC(c1ccccc1)c1ccc2c(C(F)(F)F)cc(C(F)(F)F)nc2n1 (stereo unspecified) returned GRIN3A LBD mod -7.0, CHOP inh 70.0, MPTP block 92.7*, aDG glyco up -0.1, CHOP UPR activ 1.4, UPR XBP1 act 0.1 and MPTP counter 70.5*.
For Cc1cc(NC(=O)Nc2ccc(F)c(Cl)c2)no1 the results were GRIN3A LBD mod -2.0, CHOP inh 57.6, MPTP block 51.3*, aDG glyco up -0.2, CHOP UPR activ 2.6, UPR XBP1 act -0.4 and MPTP counter 85.4*.
For C=CCc1cccc(/C=C/c2cc(=O)c3ccccc3[nH]2)c1O the results were GRIN3A LBD mod -29.5, CHOP inh 5.7, MPTP block 59.8*, aDG glyco up 0.6, CHOP UPR activ 0.1, UPR XBP1 act -0.6 and MPTP counter 50.2*.
Screening N#CCSc1n[nH]c2nc3c(c(=O)n12)C1(CCCCC1)Cc1ccccc1-3 returned GRIN3A LBD mod -3.5, CHOP inh -13.4, MPTP block 69.9*, aDG glyco up -0.1, CHOP UPR activ 0.1, UPR XBP1 act -1.3 and MPTP counter 64.2*.
For CCc1cccc(NC(=O)Nc2cccs2)c1 the results were GRIN3A LBD mod 7.3, CHOP inh -32.0, MPTP block 78.9*, aDG glyco up 0.3, CHOP UPR activ 0.0, UPR XBP1 act -3.9 and MPTP counter 99.3*.
Screening CCc1ccccc1NC(=O)C1C(c2ccccc2)C1(Cl)Cl (stereo unspecified) returned GRIN3A LBD mod -7.0, CHOP inh 39.0, MPTP block 50.7*, aDG glyco up 0.5, CHOP UPR activ 0.4, UPR XBP1 act -3.5 and MPTP counter 76.1*.
`CC(C)(C)n1ncc2c(=O)n(Cc3cccc(Cn4cnc5c(cnn5C(C)(C)C)c4=O)c3F)cnc21` gave GRIN3A LBD mod 0.8, MPTP block 95.2*, aDG glyco up 5.0, CHOP UPR activ 5.0, UPR XBP1 act 10.9 and MPTP counter 87.4*.
For Cc1ccc(-c2cc(C(=O)N/N=C/c3ccccc3)n[nH]2)o1 the results were GRIN3A LBD mod 9.7, MPTP block 0.0, aDG glyco up 0.1, CHOP UPR activ -0.2 and UPR XBP1 act -2.4.
`CCN(C[C@H]1N[C@@](C)(C(=O)OC)[C@H]2C(=O)N(Cc3ccccc3)C(=O)[C@@H]12)C(=O)c1ccc(C)cc1` gave GRIN3A LBD mod 0.9, MPTP block 0.0, aDG glyco up -0.2, CHOP UPR activ -0.9 and UPR XBP1 act -2.5.
`Cn1ncc2c(N3CCN(c4ccc(Cl)c(Cl)c4)CC3)ncnc21` gave GRIN3A LBD mod 1.2, CHOP inh 83.7*, MPTP block 88.5*, aDG glyco up -0.6, CHOP UPR activ 1.6, UPR XBP1 act -0.2 and MPTP counter 99.2*.
For S=c1[nH]nc(C2CCCCC2)n1/N=C/c1c(Cl)cccc1Cl the results were GRIN3A LBD mod 0.1, MPTP block 1.2, aDG glyco up -0.1, CHOP UPR activ -2.8 and UPR XBP1 act -6.8.
For N#Cc1cccc(NC(=S)Nc2ccccc2)c1 the results were GRIN3A LBD mod -1.1, CHOP inh -5.8, MPTP block 82.3*, aDG glyco up 0.1, CHOP UPR activ -0.8, UPR XBP1 act 0.1 and MPTP counter 89.8*.
`O=C(NC(=S)NC1CCCC1)c1ccccc1` gave GRIN3A LBD mod 2.9, MPTP block -0.1, aDG glyco up 0.1, CHOP UPR activ 5.2 and UPR XBP1 act -3.3.
For Cc1cccc(C(=O)NCCC(=O)Nc2ccc(F)c([N+](=O)[O-])c2)c1 the results were GRIN3A LBD mod 1.2, MPTP block 1.0, aDG glyco up -0.1, CHOP UPR activ 0.2 and UPR XBP1 act -1.7.
`CC12CCC(=O)N1C(C(=O)Nc1cccc(S(=O)(=O)N3CCCCCC3)c1)CS2` (stereo unspecified) gave GRIN3A LBD mod -0.6, MPTP block 0.8, aDG glyco up -0.2, CHOP UPR activ 0.2 and UPR XBP1 act -0.2.
For CC1CCCN(CCOCCOc2ccc(Br)cc2Cl)C1 (stereo unspecified) the results were GRIN3A LBD mod 0.2, CHOP inh 6.7, MPTP block 3.0, aDG glyco up 2.1, CHOP UPR activ -0.1 and UPR XBP1 act -1.9.
For CC1CCCCC1NC(=O)CN1CCN(S(=O)(=O)c2ccc(Br)s2)CC1 (stereo unspecified) the results were GRIN3A LBD mod 0.5, MPTP block 0.3, aDG glyco up 0.1, CHOP UPR activ -0.3 and UPR XBP1 act 0.3.
Screening Cc1ccc(-c2nnc(Nc3ccc4c(c3)OCO4)c3ccccc23)cc1S(N)(=O)=O returned GRIN3A LBD mod -11.6, CHOP inh 36.8, MPTP block 56.5*, aDG glyco up -0.3, CHOP UPR activ 4.2, UPR XBP1 act -0.8, MPTP counter -6.9, MPTP swell DR >100 and MPTP cs DR >80.
`CCn1c(SCC(=O)Nc2ccccc2)nc2ccccc2c1=O` gave GRIN3A LBD mod -0.2, MPTP block 1.3, aDG glyco up 0.0, CHOP UPR activ 2.9 and UPR XBP1 act -3.0.
